Measurements as given in ChEMBL document CHEMBL4138109, “Synthesis and structure-activity relationships of novel fused ring analogues of Q203 as antitubercular agents” (Eur J Med Chem, 2017).
Values after ≈ are worked out from the molar mass of the structure shown.

Key:
[1] = system: Mycobacterium tuberculosis; test: Antimycobacterial activity against GFP expressing Mycobacterium tuberculosis H37Rv assessed as reduction in bacterial replication in culture broth medium; assay type: functional
Procedure, shortened: (§1)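 H37Rv expressing GFP, grown either in liquid broth (extracellular) or inside macrophages (intracellular). The value is MIC80, the lowest concentration that inhibits growth by 80%, averaged from two independent measurements.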

[2] = system: Mycobacterium tuberculosis; test: Antimycobacterial activity against GFP expressing Mycobacterium tuberculosis H37Rv infected in mouse RAW264.7 cells assessed as reduction in bacterial replication after 5 days by confocal microscopic method; assay type: functional; conditions: 120 h; procedure, shortened: as §1
[3] = Half life in human liver microsomes; assay type: ADME, microsome
[4] = Half life in rat liver microsomes; assay type: ADME, microsome
[5] = Half life in mouse at 2 mg/kg, iv; assay type: ADME, organism-based; conditions: in vivo
Procedure, shortened: (§2)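 Mice received a single intravenous dose of 2 mg/kg or an oral dose of 10 mg/kg. Drug concentrations were measured in plasma, with sampling that extended to 24 h, and the pharmacokinetic parameters were derived from the plasma concentration–time profiles.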

[6] = Clearance in mouse at 2 mg/kg, iv; assay type: ADME, organism-based; conditions: in vivo; procedure, shortened: as §2
[7] = Volume of distribution at steady state in mouse at 2 mg/kg, iv; assay type: ADME, organism-based; conditions: in vivo, read-out: Vdss; procedure, shortened: as §2
[8] = Cmax in mouse at 10 mg/kg, po; assay type: ADME, organism-based; set-up: dose 10 mg/kg, route oral; conditions: in vivo; procedure, shortened: as §2
[9] = Half life in mouse at 10 mg/kg, po; assay type: ADME, organism-based; conditions: in vivo; procedure, shortened: as §2
[10] = Tmax in mouse at 10 mg/kg, po; assay type: ADME, organism-based; conditions: in vivo; procedure, shortened: as §2
[11] = AUC (0 to infinity) in mouse at 10 mg/kg, po; assay type: ADME, organism-based; set-up: dose 10 mg/kg, route oral, time infinity; conditions: in vivo; procedure, shortened: as §2
[12] = Oral bioavailability in mouse at 10 mg/kg; assay type: ADME, organism-based; conditions: in vivo; procedure, shortened: as §2

Row | SMILES | MIC80 [1] [µM] | MIC80 [2] [µM] | half-life [3] [min] | half-life [4] [min] | half-life [5] [min] | clearance [6] [mL/min/kg] | Vd [7] [L/kg] | Cmax [8] [ng/mL] | half-life [9] [h] | Tmax [10] [min] | AUC(0-inf) [11] [µg·h/mL] | bioavailability [12] [%]
1 | CCc1nc2ccc(Cl)cn2c1C(=O)NCc1ccc2oc(-c3ccc(F)cc3)nc2c1 | 0.009 (≈ 0.00404 µg/mL) | 0.003 (≈ 0.00135 µg/mL) | 25.6 | 54.3 | – | – | – | – | – | – | – | –
2 | CCc1nc2cc(Cl)ccn2c1C(=O)NCc1ccc2ccccc2c1 | 0.12 (≈ 0.0437 µg/mL) | 1 (≈ 0.364 µg/mL) | 23.7 | 6.3 | – | – | – | – | – | – | – | –
3 | CCc1nc2cc(Cl)ccn2c1C(=O)NCc1ccc2oc(C3CCCCC3)nc2c1 | 0.082 (≈ 0.0358 µg/mL) | 0.082 (≈ 0.0358 µg/mL) | 10.2 | 9.5 | – | – | – | – | – | – | – | –
4 | CCc1nc2ccc(Cl)cn2c1C(=O)NCc1ccc2oc(-c3ccc(OC(F)(F)F)cc3)nc2c1 | 0.027 (≈ 0.0139 µg/mL) | 0.009 (≈ 0.00463 µg/mL) | > 120 | > 120 | – | – | – | – | – | – | – | –
5 | CCc1nc2cc(Cl)ccn2c1C(=O)NCc1ccc2oc(CN3CCOCC3)nc2c1 | 13.7 (≈ 6.22 µg/mL) | 6.67 (≈ 3.03 µg/mL) | 23.2 | 18.9 | – | – | – | – | – | – | – | –
6 | CCc1nc2ccc(Cl)cn2c1C(=O)NCc1ccc2oc(C)nc2c1 | 0.2 (≈ 0.0738 µg/mL) | 0.082 (≈ 0.0302 µg/mL) | 32.2 | 5.8 | – | – | – | – | – | – | – | –
7 | CCc1nc2cc(Cl)ccn2c1C(=O)NCc1ccc2oc(-c3ccc(F)cc3)nc2c1 | 0.082 (≈ 0.0368 µg/mL) | 0.74 (≈ 0.332 µg/mL) | 103 | > 120 | – | – | – | – | – | – | – | –
8 | CCc1nc2ccc(Cl)cn2c1C(=O)NCc1ccc2c(c1)OCO2 | 0.082 (≈ 0.0293 µg/mL) | 0.009 (≈ 0.00322 µg/mL) | 7.4 | 2.1 | – | – | – | – | – | – | – | –
9 | CCc1nc2ccc(Cl)cn2c1C(=O)NCc1ccc2ccccc2c1 | 0.031 (≈ 0.0113 µg/mL) | 0.062 (≈ 0.0226 µg/mL) | 6.9 | 3.1 | – | – | – | – | – | – | – | –
10 | CCc1nc2cc(Cl)ccn2c1C(=O)NCc1ccc2oc(-c3ccc(OC(F)(F)F)cc3)nc2c1 | 0.009 (≈ 0.00463 µg/mL) | < 0.001 | > 120 | > 120 | 1080 | 0.6 | 1.2 | 5560 | 36.3 | 60 | 116 | 40.1
11 | CCc1nc2ccc(Cl)cn2c1C(=O)NCc1ccc2oc(C3CCCCC3)nc2c1 | 0.082 (≈ 0.0358 µg/mL) | 0.082 (≈ 0.0358 µg/mL) | 17 | 5.2 | – | – | – | – | – | – | – | –
12 | CCc1nc2ccc(Cl)cn2c1C(=O)NCc1ccc2oc(CN3CCOCC3)nc2c1 | 2.67 (≈ 1.21 µg/mL) | 2.22 (≈ 1.01 µg/mL) | 17 | 14.1 | – | – | – | – | – | – | – | –
13 | CCc1nc2cc(Cl)ccn2c1C(=O)NCc1ccc2oc(C)nc2c1 | 1.53 (≈ 0.564 µg/mL) | 0.74 (≈ 0.273 µg/mL) | > 120 | 10.3 | – | – | – | – | – | – | – | –
14 | NNC(=O)c1ccncc1 [ISONIAZID] | 0.49 (≈ 0.0672 µg/mL) | 0.2 (≈ 0.0274 µg/mL) | – | – | – | – | – | – | – | – | – | –
15 | CCc1nc2ccc(Cl)cn2c1C(=O)NCc1ccc(N2CCC(c3ccc(OC(F)(F)F)cc3)CC2)cc1 [TELACEBEC] | 0.004 (≈ 0.00223 µg/mL) | 0.001 (≈ 0.000557 µg/mL) | – | – | – | – | – | – | – | – | – | –
